Source: paper PMC9311154 (British Journal of Clinical Pharmacology, 2022)
Where “and” joins values, the source holds several entries; their conditions need not be identical. Identical values can stand only once. Entries after “also recorded” stand apart in the source; their conditions may differ. Like-named read-outs stand apart in the source and are kept apart here. Marks after values point to notes of the source that are not given here.

Columns and labels:
C1 esterase inhibitor = C1 esterase inhibitor activity; type: in vivo, human; conditions: compared with placebo
Outline: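 Healthy men given the oral test compound (25, 50 or 100 mg once daily, or 25 mg twice daily) or placebo: single dose on day 1, washout days 2–3, dosing days 4–11, once-daily dose day 12. C1 esterase inhibitor activity measured in plasma by chromogenic substrate kit on a coagulation analyser, per manufacturer's instructions. Summarised descriptively, with no prespecified formal statistics.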

[1] = BAY 2433334 pharmacokinetics in plasma and urine, Parts A and B; type: in vivo, human; conditions: for tmax: median (range)
Safety and tolerability [2] = type: in vivo, human
Safety and tolerability [3] = type: in vivo, human; remark: listed apart in the source
Outline: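 Randomised, single-blind, placebo-controlled dose escalation in healthy men, 36 on active and 12 on placebo. Adverse events counted as treatment-emergent if they began or worsened after first study medication, up to 7 days post-treatment. Also assessed: physical examination, vital signs, 12-lead ECG and clinical laboratory tests. All participants dosed at least once were analysed descriptively.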

prothrombin time (PT) = assay: Prothrombin time; type: in vivo, human; conditions: compared with placebo
[4] = animal models; cited from earlier work
FXI = FXI concentration; type: in vivo, human; conditions: compared with placebo
Outline: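 Healthy men randomised to the oral test compound (25/50/100 mg once daily or 25 mg twice daily) or placebo. Single dose day 1, washout days 2–3, repeat dosing days 4–11, final dose day 12, after an overnight fast of at least 10 h on profiling days. FXI concentration measured by microtitre-plate ELISA with polyclonal antibodies. Descriptive summary only.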

[5] = tested on: activated partial thromboplastin time (aPTT); assay: aPTT; type: in vivo, human
[6] = tested on: activated partial thromboplastin time (aPTT); conditions: whole blood or plasma, in vitro and ex vivo; cited from earlier work
[7] = multiple once‐daily dosing for 9 consecutive days
[8] = 25 mg multiple dose + midazolam
[9] = 25 mg treatment sequence, Total (N = 24)
[10] = 75 mg multiple dose + midazolam
[11] = 75 mg treatment sequence, Total (N = 24)

For `CC[C@@H](C(=O)Nc1ccc(C(N)=O)c(F)c1)n1cc(OC)c(-c2cc(Cl)ccc2-n2cc(C(F)(F)F)nn2)cc1=O` [BAY 2433334], the “Effect on complement C1 esterase inhibitor activity” value (C1 esterase inhibitor) was “no significant effect”, the “Dose proportionality of AUC and Cmax in plasma” value ([1]; 25–100 mg OD, single and multiple dosing, Part A) was “dose proportional; also recorded: appeared to increase dose proportionally” and the “arithmetic mean renal elimination (%AE,ur) of unchanged drug” value ([1]; after multiple dosing) was 10.1–13.5%. The “RLIN, range” value ([1]; after once‐daily administration) was 1.03–1.08, the “arithmetic mean renal elimination (%AE,ur) of unchanged drug” value ([1]; after single‐dose administration) was 7.61–13.4 % of the dose and the “geometric mean terminal half‐life (t1/2), range across treatment groups” value ([1]; day 1) was 14.0 to 15.9 h. The tmax ([1]; day 1, 25 mg BID group) was 3.00 (1.00–5.98) h, the tmax ([1]; day 1, 25 mg OD) was 2.00 (1.48–5.98) h and the tmax ([1]; day 1, 50 mg OD) was 2.00 (0.750–4.00) h. The tmax ([1]; day 1, 100 mg OD) was 3.97 (1.47–6.00) h, the “apparent oral clearance, geometric means” value ([1]; day 1, across treatment groups) was 3.68 to 4.09 L/h and the “median time to Cmax, range across treatment groups” value ([1]; day 1, all treatment groups) was 2.00 to 3.97 h. For the same molecule, the tmax ([1]; day 12, 25 mg BID) was 1.50 (1.00–6.00) h, the tmax ([1]; day 12, 25 mg OD) was 4.00 (1.00–6.03) h and the tmax ([1]; day 12, 50 mg OD) was 3.00 (0.750–6.05) h. For the same molecule, the tmax ([1]; day 12, 100 mg OD) was 4.00 (1.50–6.00) h, the “apparent oral clearance, geometric means” value ([1]; day 12, across treatment groups) was 3.39 to 4.04 L/h and the “mean terminal half‐life (t1/2), range across treatment groups” value ([1]; day 12, after multiple dosing) was 15.8 to 17.8 h. For the same molecule, the “median time to Cmax, range across once‐daily groups” value ([1]; day 12, once‐daily dosing) was 3.00 to 4.00 h, the “RAAUC geometric mean, range” value [1, 7] was 1.50–1.72 and the “RACmax geometric mean, range” value [1, 7] was 1.41–1.63. The “Adverse event(s) of special interest” value (Safety and tolerability [2]; [8]) was 0 Number (%), the “Study drug‐related adverse event(s)” value (Safety and tolerability [2]; [8]) was 0 Number (%) and the “Study procedure‐related adverse event(s)” value (Safety and tolerability [2]; [8]) was 0 Number (%). For the same molecule, the “Adverse event(s) of special interest” value (Safety and tolerability [2]; 25 mg multiple dose alone) was 0 Number (%), the “Study drug‐related adverse event(s)” value (Safety and tolerability [2]; 25 mg multiple dose alone) was 0 Number (%) and the “Study procedure‐related adverse event(s)” value (Safety and tolerability [2]; 25 mg multiple dose alone) was 1 (4.2%) Number (%). For the same molecule, the “Adverse event(s) of special interest” value (Safety and tolerability [2]; 25 mg single dose + midazolam) was 0 Number (%), the “Study drug‐related adverse event(s)” value (Safety and tolerability [2]; 25 mg single dose + midazolam) was 0 Number (%) and the “Study procedure‐related adverse event(s)” value (Safety and tolerability [2]; 25 mg single dose + midazolam) was 0 Number (%). The “Adverse event(s) of special interest” value (Safety and tolerability [2]; [9]) was 0 Number (%), the “Study drug‐related adverse event(s)” value (Safety and tolerability [2]; [9]) was 0 Number (%) and the “Study procedure‐related adverse event(s)” value (Safety and tolerability [2]; [9]) was 4 (16.7%) Number (%). The “Adverse event(s) of special interest” value (Safety and tolerability [2]; [10]) was 0 Number (%), the “Study drug‐related adverse event(s)” value (Safety and tolerability [2]; [10]) was 0 Number (%) and the “Adverse event(s) of special interest” value (Safety and tolerability [2]; 75 mg multiple dose alone) was 0 Number (%). The “Study drug‐related adverse event(s)” value (Safety and tolerability [2]; 75 mg multiple dose alone) was 0 Number (%), the “Study procedure‐related adverse event(s)” value (Safety and tolerability [2]; 75 mg multiple dose alone) was 0 Number (%) and the “Adverse event(s) of special interest” value (Safety and tolerability [2]; 75 mg single dose + midazolam) was 0 Number (%). The “Study drug‐related adverse event(s)” value (Safety and tolerability [2]; 75 mg single dose + midazolam) was 0 Number (%), the “Study procedure‐related adverse event(s)” value (Safety and tolerability [2]; 75 mg single dose + midazolam) was 0 Number (%) and the “Adverse event(s) of special interest” value (Safety and tolerability [2]; [11]) was 0 Number (%). The “Study drug‐related adverse event(s)” value (Safety and tolerability [2]; [11]) was 0 Number (%), the “Study procedure‐related adverse event(s)” value (Safety and tolerability [2]; [11]) was 2 (8.3%) Number (%) and the “Study drug‐related TEAEs” value (Safety and tolerability [2]; Part C) was “No study drug‐related TEAEs”. For the same molecule, the “Participants who discontinued study medication because of TEAEs” value (Safety and tolerability [2]; Part C, 75 mg) was 2 participants, the “Adverse event(s) of special interest: Bleeding” value (“Adverse event(s) … Bleeding” for short) (Safety and tolerability [3]; 25 mg BID) was 0 Number (%) and the “Any adverse event(s) of special interest” value (Safety and tolerability [3]; 25 mg BID) was 1 (11.1%) Number (%). For the same molecule, the “Any study drug‐related adverse event(s)” value (Safety and tolerability [3]; 25 mg BID) was 0 Number (%), the “Any study procedure‐related adverse event(s)” value (Safety and tolerability [3]; 25 mg BID) was 2 (22.2%) Number (%) and the “TEAE: Medical device site urticaria” value (Safety and tolerability [3]; 25 mg BID) was 1 (11.1%) Number (%). For the same molecule, the “Adverse event(s) of special interest: Investigations” value (from here on “Adverse event(s) … Investigations”) (Safety and tolerability [3]; 25 mg BID, Glutamate dehydrogenase increased) was 1 (11.1%) ^e Number (%), the “Adverse event(s) … Bleeding” value (Safety and tolerability [3]; 25 mg OD) was 0 Number (%) and the “Any adverse event(s) of special interest” value (Safety and tolerability [3]; 25 mg OD) was 1 (11.1%) Number (%). For the same molecule, the “Any study drug‐related adverse event(s)” value (Safety and tolerability [3]; 25 mg OD) was 0 Number (%), the “Any study procedure‐related adverse event(s)” value (Safety and tolerability [3]; 25 mg OD) was 1 (11.1%) Number (%) and the “TEAE: Medical device site urticaria” value (Safety and tolerability [3]; 25 mg OD) was 0 Number (%). The “Adverse event(s) … Investigations” value (Safety and tolerability [3]; 25 mg OD, Amylase increased) was 1 (11.1%) ^c Number (%), the “Adverse event(s) … Bleeding” value (Safety and tolerability [3]; 50 mg OD) was 0 Number (%) and the “Any adverse event(s) of special interest” value (Safety and tolerability [3]; 50 mg OD) was 1 (11.1%) Number (%). The “Any study drug‐related adverse event(s)” value (Safety and tolerability [3]; 50 mg OD) was 0 Number (%), the “Any study procedure‐related adverse event(s)” value (Safety and tolerability [3]; 50 mg OD) was 3 (33.3%) Number (%) and the “TEAE: Medical device site urticaria” value (Safety and tolerability [3]; 50 mg OD) was 0 Number (%). For the same molecule, the “Adverse event(s) … Investigations” value (Safety and tolerability [3]; 50 mg OD, Lipase increased) was 1 (11.1%) ^d Number (%), the “Adverse event(s) … Bleeding” value (Safety and tolerability [3]; 100 mg OD) was 0 Number (%) and the “Any adverse event(s) of special interest” value (Safety and tolerability [3]; 100 mg OD) was 1 (11.1%) Number (%). The “Any study procedure‐related adverse event(s)” value (Safety and tolerability [3]; 100 mg OD) was 1 (11.1%) Number (%), the “TEAE: Medical device site urticaria” value (Safety and tolerability [3]; 100 mg OD) was 1 (11.1%) Number (%) and the “Any study drug‐related adverse event(s)” value (Safety and tolerability [3]; 100 mg OD, Headache) was 2 Number (%) and 2 (22.2%) ^b Number (%). The “Adverse event(s) … Investigations” value (Safety and tolerability [3]; 100 mg OD, Lipase increased) was 1 (11.1%) ^d Number (%), the “Adverse events leading to discontinuation” value (Safety and tolerability [3]; Parts A or B) was “No adverse events leading to discontinuation” and the “Adverse event(s) … Bleeding” value (Safety and tolerability [3]; Total BAY 2433334 (n = 36)) was 0 Number (%). The “Adverse event(s) … Investigations” value (Safety and tolerability [3]; Total BAY 2433334 (n = 36)) was 4 (11.1%) Number (%), the “Any adverse event(s) of special interest” value (Safety and tolerability [3]; Total BAY 2433334 (n = 36)) was 4 (11.1%) Number (%) and the “Any study drug‐related adverse event(s)” value (Safety and tolerability [3]; Total BAY 2433334 (n = 36)) was 2 (5.6%) Number (%). The “Any study procedure‐related adverse event(s)” value (Safety and tolerability [3]; Total BAY 2433334 (n = 36)) was 7 (19.4%) Number (%), the “TEAE: Medical device site urticaria” value (Safety and tolerability [3]; Total BAY 2433334 (n = 36)) was 2 (5.6%) Number (%) and the “Adverse events related to bleeding” value (Safety and tolerability [3]; all study parts) was “no clinically relevant adverse events related to bleeding”. For the same molecule, the Serious adverse events (Safety and tolerability [3]; all study parts) was “no serious adverse events were reported”, the Tolerability (Safety and tolerability [3]; all study parts) was “well tolerated” and the “Effects on vital signs, ECG or clinical laboratory investigations” value (Safety and tolerability [3]; other than the anticipated prolongation of aPTT) was “No clinically relevant effects”. For the same molecule, the “Effect on PT (absolute and INR values)” value (prothrombin time (PT)) was “no effect”, the “Reduction in thrombus weight” value [4] was “dose‐dependent reductions” and the “Effect on FXI concentrations” value (FXI) was “no significant effect”. The “Prolongation of aPTT” value ([5]; Parts A and B) was “dose‐dependent prolongation”, the “first time point at which prolongation of aPTT was apparent” value ([5]; after dosing) was 30 min and the “time of maximal aPTT prolongation after dosing” value ([5]; in vivo) was “approximately 4 h”. For the same molecule, the “Prolongation of aPTT” value [6] was “concentration‐dependent prolongation”.
